One data set has as its target T1, Glucocorticoid receptor (Homo sapiens, UniProt P04150).
T1 sequence (P04150 whole entry): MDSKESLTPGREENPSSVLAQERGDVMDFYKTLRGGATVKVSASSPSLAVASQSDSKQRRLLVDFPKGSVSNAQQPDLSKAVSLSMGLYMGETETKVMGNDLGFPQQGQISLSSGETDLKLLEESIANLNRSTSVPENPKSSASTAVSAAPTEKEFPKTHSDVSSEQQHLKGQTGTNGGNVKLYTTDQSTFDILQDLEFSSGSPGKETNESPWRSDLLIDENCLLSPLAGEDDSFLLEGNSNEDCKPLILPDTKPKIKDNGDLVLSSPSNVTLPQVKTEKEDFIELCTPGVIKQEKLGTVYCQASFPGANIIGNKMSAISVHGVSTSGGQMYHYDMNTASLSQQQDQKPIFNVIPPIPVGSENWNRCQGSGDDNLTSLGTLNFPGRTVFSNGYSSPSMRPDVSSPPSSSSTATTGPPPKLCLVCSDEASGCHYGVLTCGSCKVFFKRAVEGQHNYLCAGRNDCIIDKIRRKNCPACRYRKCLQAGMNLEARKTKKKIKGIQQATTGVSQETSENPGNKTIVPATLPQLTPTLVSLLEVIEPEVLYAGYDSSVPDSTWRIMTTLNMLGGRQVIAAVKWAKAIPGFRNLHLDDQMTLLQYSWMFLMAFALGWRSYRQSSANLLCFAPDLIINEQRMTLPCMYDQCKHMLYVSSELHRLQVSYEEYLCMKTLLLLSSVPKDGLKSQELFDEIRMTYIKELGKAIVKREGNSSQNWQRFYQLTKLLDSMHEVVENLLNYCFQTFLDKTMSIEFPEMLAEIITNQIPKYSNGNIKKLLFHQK
Briefly: Antagonist activity at glucocorticoid receptor (unknown origin) by NH Pro assay.

The target of data set [1] is T2, Estrogen receptor (Homo sapiens, UniProt P03372).
T2 sequence (P03372 whole entry): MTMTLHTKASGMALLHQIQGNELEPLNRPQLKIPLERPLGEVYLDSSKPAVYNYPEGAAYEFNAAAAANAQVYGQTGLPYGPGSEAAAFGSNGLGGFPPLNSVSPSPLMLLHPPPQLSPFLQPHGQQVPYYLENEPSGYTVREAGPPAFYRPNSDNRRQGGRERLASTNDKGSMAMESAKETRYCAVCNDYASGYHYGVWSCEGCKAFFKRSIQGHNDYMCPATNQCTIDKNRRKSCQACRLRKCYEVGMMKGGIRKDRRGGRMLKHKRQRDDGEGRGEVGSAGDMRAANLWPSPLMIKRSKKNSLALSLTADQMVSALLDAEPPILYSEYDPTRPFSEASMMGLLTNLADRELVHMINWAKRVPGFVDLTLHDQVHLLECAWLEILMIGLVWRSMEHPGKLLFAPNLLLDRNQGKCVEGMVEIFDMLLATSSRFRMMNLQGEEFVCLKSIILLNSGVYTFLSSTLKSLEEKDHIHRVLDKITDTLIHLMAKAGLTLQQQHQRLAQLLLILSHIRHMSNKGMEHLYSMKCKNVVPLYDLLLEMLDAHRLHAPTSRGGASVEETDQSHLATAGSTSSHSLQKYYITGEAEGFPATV
Briefly: Antagonist activity at estrogen receptor alpha (unknown origin) by NH Pro assay.

Data set [2] in a line: Half life in rat at 1 mg/kg, iv and 1 mg/lg, po. On the set-up: dose 1 mg/kg, route oral. The format is ADME, organism-based. As to conditions: in vivo. In short, it runs like this: (§1)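 Rats dosed at 1 mg/kg iv (n = 2) or 1 mg/kg po (n = 3), formulated at 1 mg/mL in PEG 200:water (70:30). Blood concentrations measured by LC/MS/MS after protein precipitation with acetonitrile.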

Data set [3] relates to Rattus norvegicus. The experiment in a line: Dose normalized AUC in rat at 1 mg/kg, po. In kind it is ADME, organism-based. On the set-up: dose 1 mg/kg, route oral. As to conditions: in vivo. In short, it runs like this:
as §1

In data set [4] the target is T2, Estrogen receptor. Briefly: Agonist activity at estrogen receptor alpha (unknown origin) by NH Pro assay.
Another data set concerns the target Estrogen receptor beta (Homo sapiens, UniProt Q92731). The experiment in a line: Agonist activity at estrogen receptor beta (unknown origin) by NH Pro assay.
The test system of data set [5] is Rattus norvegicus. The experiment in a line: Volume of distribution at steady state in rat at 1 mg/kg, iv and 1 mg/lg, po. The following applies: in vivo. Also noted: dose 1 mg/kg, route oral. In kind it is ADME, organism-based. Summed up: as §1
In another data set the target is T3, Progesterone receptor (Homo sapiens, UniProt P06401).
T3 sequence (P06401 whole entry): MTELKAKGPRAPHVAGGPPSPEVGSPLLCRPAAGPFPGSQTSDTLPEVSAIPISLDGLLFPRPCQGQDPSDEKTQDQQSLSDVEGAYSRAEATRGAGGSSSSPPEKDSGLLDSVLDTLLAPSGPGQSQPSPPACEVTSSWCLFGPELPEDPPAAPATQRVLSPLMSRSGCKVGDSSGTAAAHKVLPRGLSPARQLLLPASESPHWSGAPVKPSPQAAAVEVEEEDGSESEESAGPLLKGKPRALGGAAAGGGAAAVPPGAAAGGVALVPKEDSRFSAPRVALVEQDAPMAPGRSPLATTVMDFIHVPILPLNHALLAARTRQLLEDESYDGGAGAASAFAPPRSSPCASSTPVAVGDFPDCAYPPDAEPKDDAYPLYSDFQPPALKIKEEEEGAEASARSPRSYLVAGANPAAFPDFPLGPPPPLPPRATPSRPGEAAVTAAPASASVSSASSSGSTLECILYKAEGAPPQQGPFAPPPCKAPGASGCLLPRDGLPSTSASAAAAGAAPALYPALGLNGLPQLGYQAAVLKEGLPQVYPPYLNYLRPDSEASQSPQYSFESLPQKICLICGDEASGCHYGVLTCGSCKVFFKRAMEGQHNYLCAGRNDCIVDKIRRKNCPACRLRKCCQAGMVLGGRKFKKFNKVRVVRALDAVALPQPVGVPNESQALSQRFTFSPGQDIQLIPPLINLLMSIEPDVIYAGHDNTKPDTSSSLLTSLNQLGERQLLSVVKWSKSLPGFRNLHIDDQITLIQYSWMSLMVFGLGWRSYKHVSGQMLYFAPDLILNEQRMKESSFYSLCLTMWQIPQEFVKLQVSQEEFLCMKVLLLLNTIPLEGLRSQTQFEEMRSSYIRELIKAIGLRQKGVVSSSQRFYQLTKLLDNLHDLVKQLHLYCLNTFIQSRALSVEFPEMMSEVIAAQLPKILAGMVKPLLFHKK
The experiment in a line: Agonist activity at progesterone receptor beta (unknown origin) by NH Pro assay.

Where only a bound is given, the exact number is not on record here.

Sequence of Estrogen receptor beta (Q92731 whole entry): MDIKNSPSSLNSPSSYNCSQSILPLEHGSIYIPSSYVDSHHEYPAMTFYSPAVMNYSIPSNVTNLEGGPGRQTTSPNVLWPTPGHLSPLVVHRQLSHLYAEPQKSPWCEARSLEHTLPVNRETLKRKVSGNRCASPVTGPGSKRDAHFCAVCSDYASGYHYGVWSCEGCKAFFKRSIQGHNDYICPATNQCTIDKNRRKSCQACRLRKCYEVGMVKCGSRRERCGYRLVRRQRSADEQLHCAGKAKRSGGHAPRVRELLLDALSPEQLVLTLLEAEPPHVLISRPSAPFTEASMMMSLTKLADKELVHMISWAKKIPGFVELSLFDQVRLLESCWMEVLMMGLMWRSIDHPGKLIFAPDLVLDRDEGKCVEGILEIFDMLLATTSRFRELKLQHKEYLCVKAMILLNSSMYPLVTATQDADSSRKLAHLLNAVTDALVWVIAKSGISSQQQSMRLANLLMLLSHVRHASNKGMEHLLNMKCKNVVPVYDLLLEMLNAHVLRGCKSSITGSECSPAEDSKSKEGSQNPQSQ

As to `C[C@H](c1ccc(F)cc1)N1C(=O)O[C@](Cc2ccc(F)cc2)(C(=O)NCc2ccc(Cl)c(Cl)c2)C1=O`, the values for the IC50 against Glucocorticoid receptor and on Estrogen receptor [1] were 11 µM and 7.3 µM, respectively. Besides, the half-life in data set [2] is 2.3 h. Further, the AUC/dose with Rattus norvegicus [3] turned out to be 0.24 µM·kg·h/mg. The EC50 on Estrogen receptor [4], at Estrogen receptor beta and at Progesterone receptor was over 20 µM each time. Besides, the Vdss with Rattus norvegicus [5] was 7.9 L/kg.

Take `COc1cc(CNC(=O)[C@@]2(Cc3ccccc3)OC(=O)N([C@@H]3CCc4ccccc43)C2=O)cc(OC)c1`: the IC50 at Glucocorticoid receptor was over 20 µM; at Estrogen receptor [1], 17 µM. Moreover, the half-life in data set [2] is 2.5 h. This molecule displayed an AUC/dose in the data set on Rattus norvegicus [3] of 0.24 µM·kg·h/mg. The EC50 on Estrogen receptor [4], on Estrogen receptor beta and on Progesterone receptor was over 20 µM each time. Further, the Vdss in the data set with Rattus norvegicus [5] stood at 4.7 L/kg.

The values are drawn from ChEMBL document CHEMBL2407028, “Discovery of novel oxazolidinedione derivatives as potent and selective mineralocorticoid receptor antagonists” (Bioorg Med Chem Lett, 2013).
